Source: ChEMBL document CHEMBL5058577, “EUbOPEN Chemogenomics Library 2 (Multiplex)” (2022)

System: Fibroblast
Assay: Multiplex assay against human fibroblast
Format: toxicity, cell-based
Summary of the method: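 Cells stained live at seeding with Hoechst33342, BioTracker Green Microtubule Cytoskeleton Dye, MitoTracker Red and Annexin V Alexa Fluor 680 were imaged on a CQ1 microscope at 37°C and 5% CO2 after compound addition. Their classification by CellPathfinder machine-learning gating ran from Hoechst high-intensity objects versus normal cells, to healthy, pyknosed or fragmented nuclei among normal cells, to mitotic or apoptotic among pyknosed cells. Tubulin, mitochondrial-mass and membrane-permeability phenotypes are per cents of healthy-nucleus cells.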

[1] = 12 h, 1 µM, compound concentration 1 uM, replicate 1
[2] = 12 h, 1 µM, compound concentration 1 uM, replicate 2
[3] = 12 h, 10 µM, compound concentration 10 uM, replicate 1
[4] = 12 h, 10 µM, compound concentration 10 uM, replicate 2
[5] = 24 h, 1 µM, compound concentration 1 uM, replicate 1
[6] = 24 h, 1 µM, compound concentration 1 uM, replicate 2
[7] = 24 h, 10 µM, compound concentration 10 uM, replicate 1
[8] = 24 h, 10 µM, compound concentration 10 uM, replicate 2
[9] = 48 h, 1 µM, compound concentration 1 uM, replicate 1
[10] = 48 h, 1 µM, compound concentration 1 uM, replicate 2
[11] = 48 h, 10 µM, compound concentration 10 uM, replicate 1
[12] = 48 h, 10 µM, compound concentration 10 uM, replicate 2

CCCCCCNC(=O)Nc1ccc(S(=O)(=O)Nc2ccc(CCNC[C@H](O)COc3ccc(O)cc3)cc2)cc1 [L-755507]
Population Apoptotic (%) [1]: 40%
Population Fragmented Nuclei (%) [1]: 27%
Population Healthy Nuclei (%) [1]: 59%
Population Hoechst High Intensity Objects (%) [1]: 1%
Population Membrane Permeable-Phenotype (%) [1]: 3%
Population Mitochondria Different-Phenotype (%) [1]: 6%
Population Mitotic Cells (%) [1]: 60%
Population Normal (%) [1]: 98%
Population Pyknosed Nuclei (%) [1]: 12%
Population Tubulin-Different-Phenotype (%) [1]: 34%
Total Cell Count [1]: 198
Population Apoptotic (%) [2]: 46%
Population Fragmented Nuclei (%) [2]: 21%
Population Hoechst High Intensity Objects (%) [2]: 3%
Population Mitochondria Different-Phenotype (%) [2]: 3%
Population Mitotic Cells (%) [2]: 53%
Population Normal (%) [2]: 96%
Population Pyknosed Nuclei (%) [2]: 19%
Population Tubulin-Different-Phenotype (%) [2]: 36%
Total Cell Count [2]: 160
Population Apoptotic (%) [3]: 45%
Population Fragmented Nuclei (%) [3]: 17%
Population Healthy Nuclei (%) [3]: 72%
Population Hoechst High Intensity Objects (%) [3]: 5%
Population Membrane Permeable-Phenotype (%) [3]: 0%
Population Mitochondria Different-Phenotype (%) [3]: 10%
Population Mitotic Cells (%) [3]: 54%
Population Normal (%) [3]: 94%
Population Pyknosed Nuclei (%) [3]: 10%
Population Tubulin-Different-Phenotype (%) [3]: 47%
Total Cell Count [3]: 218
Population Apoptotic (%) [4]: 42%
Population Fragmented Nuclei (%) [4]: 34%
Population Healthy Nuclei (%) [4]: 48%
Population Membrane Permeable-Phenotype (%) [4]: 1%
Population Mitochondria Different-Phenotype (%) [4]: 19%
Population Mitotic Cells (%) [4]: 57%
Population Pyknosed Nuclei (%) [4]: 17%
Population Tubulin-Different-Phenotype (%) [4]: 64%
Total Cell Count [4]: 172
Population Apoptotic (%) [5]: 31%
Population Fragmented Nuclei (%) [5]: 26%
Population Healthy Nuclei (%) [5]: 63%
Population Hoechst High Intensity Objects (%) [5]: 1%
Population Membrane Permeable-Phenotype (%) [5]: 0%
Population Mitochondria Different-Phenotype (%) [5]: 3%
Population Mitotic Cells (%) [5]: 68%
Population Normal (%) [5]: 98%
Population Pyknosed Nuclei (%) [5]: 9%
Population Tubulin-Different-Phenotype (%) [5]: 27%
Total Cell Count [5]: 196
Population Apoptotic (%) [6]: 39%
Population Healthy Nuclei (%) [6]: 59%
Population Hoechst High Intensity Objects (%) [6]: 2%
Population Membrane Permeable-Phenotype (%) [6]: 3%
Population Mitochondria Different-Phenotype (%) [6]: 12%
Population Mitotic Cells (%) [6]: 60%
Population Normal (%) [6]: 97%
Population Pyknosed Nuclei (%) [6]: 13%
Population Tubulin-Different-Phenotype (%) [6]: 44%
Total Cell Count [6]: 176
Population Apoptotic (%) [7]: 72%
Population Fragmented Nuclei (%) [7]: 21%
Population Healthy Nuclei (%) [7]: 70%
Population Hoechst High Intensity Objects (%) [7]: 8%
Population Membrane Permeable-Phenotype (%) [7]: 0%
Population Mitochondria Different-Phenotype (%) [7]: 8%
Population Mitotic Cells (%) [7]: 27%
Population Normal (%) [7]: 91%
Population Pyknosed Nuclei (%) [7]: 8%
Population Tubulin-Different-Phenotype (%) [7]: 38%
Total Cell Count [7]: 232
Population Apoptotic (%) [8]: 50%
Population Fragmented Nuclei (%) [8]: 38%
Population Healthy Nuclei (%) [8]: 51%
Population Hoechst High Intensity Objects (%) [8]: 4%
Population Membrane Permeable-Phenotype (%) [8]: 3%
Population Mitochondria Different-Phenotype (%) [8]: 19%
Population Mitotic Cells (%) [8]: 50%
Population Normal (%) [8]: 95%
Population Pyknosed Nuclei (%) [8]: 9%
Population Tubulin-Different-Phenotype (%) [8]: 65%
Total Cell Count [8]: 168
Population Apoptotic (%) [9]: 62%
Population Fragmented Nuclei (%) [9]: 28%
Population Healthy Nuclei (%) [9]: 63%
Population Hoechst High Intensity Objects (%) [9]: 3%
Population Membrane Permeable-Phenotype (%) [9]: 0%
Population Mitochondria Different-Phenotype (%) [9]: 4%
Population Mitotic Cells (%) [9]: 37%
Population Normal (%) [9]: 96%
Population Pyknosed Nuclei (%) [9]: 8%
Population Tubulin-Different-Phenotype (%) [9]: 31%
Total Cell Count [9]: 201
Population Apoptotic (%) [10]: 53%
Population Fragmented Nuclei (%) [10]: 33%
Population Healthy Nuclei (%) [10]: 58%
Population Hoechst High Intensity Objects (%) [10]: 4%
Population Membrane Permeable-Phenotype (%) [10]: 1%
Population Mitochondria Different-Phenotype (%) [10]: 6%
Population Mitotic Cells (%) [10]: 46%
Population Normal (%) [10]: 95%
Population Tubulin-Different-Phenotype (%) [10]: 33%
Total Cell Count [10]: 170
Population Apoptotic (%) [11]: 79%
Population Fragmented Nuclei (%) [11]: 19%
Population Healthy Nuclei (%) [11]: 69%
Population Hoechst High Intensity Objects (%) [11]: 6%
Population Membrane Permeable-Phenotype (%) [11]: 1%
Population Mitochondria Different-Phenotype (%) [11]: 8%
Population Mitotic Cells (%) [11]: 20%
Population Normal (%) [11]: 93%
Population Pyknosed Nuclei (%) [11]: 10%
Population Tubulin-Different-Phenotype (%) [11]: 49%
Total Cell Count [11]: 240
Population Apoptotic (%) [12]: 71%
Population Fragmented Nuclei (%) [12]: 42%
Population Healthy Nuclei (%) [12]: 53%
Population Hoechst High Intensity Objects (%) [12]: 3%
Population Membrane Permeable-Phenotype (%) [12]: 5%
Population Mitochondria Different-Phenotype (%) [12]: 11%
Population Mitotic Cells (%) [12]: 28%
Population Normal (%) [12]: 96%
Population Pyknosed Nuclei (%) [12]: 3%
Population Tubulin-Different-Phenotype (%) [12]: 55%
Total Cell Count [12]: 184
